Experimental data from ChEMBL document CHEMBL4184106, “Discovering alkylamide derivatives of bexarotene as new therapeutic agents against triple-negative breast cancer” (Bioorg Med Chem Lett, 2018).
Calls of active or inactive are those of the source. The rule behind the calls is not given here.

Legend:
MCF7 [1] = test: Inhibition of mammosphere formation in human MCF7 cells assessed as ratio of C-Myc to beta actin level at 5 uM by Western blot analysis (Rvb= 1); format: functional
In short: (§1)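 Post-treatment cell lysates were probed by Western blot for CSC markers, with β-actin as the loading control. Band densitometry was normalized to DMSO-treated samples.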

MCF7 [2] = test: Cytotoxicity against human MCF7 cells assessed as reduction in cell viability at 5 uM by MTT assay; format: functional
MDA-MB-231 [3] = test: Cytotoxicity against human MDA-MB-231 cells assessed as reduction in cell viability at 5 uM by MTT assay; format: functional
BT-549 [4] = test: Cytotoxicity against human BT549 cells assessed as reduction in cell viability at 5 uM by MTT assay; format: functional
MDA-MB-231 [5] = test: Cytotoxicity against human MDA-MB-231 cells assessed as reduction in cell viability by MTT assay; format: functional, cell-based
BT-549 [6] = test: Cytotoxicity against human BT549 cells assessed as reduction in cell viability by MTT assay; format: functional, cell-based
MCF-10A [7] = test: Cytotoxicity against human MCF10A cells assessed as reduction in cell viability by MTT assay; format: cell-based
MDA-MB-231 [8] = test: Induction of apoptosis in human MDA-MB-231 cells assessed as ratio of cleaved caspase-3 to beta-actin level at 5 uM by western blot analysis (reference value: 1); format: functional
BT-549 [9] = test: Induction of apoptosis in human BT549 cells assessed as ratio of cleaved caspase-3 to beta-actin level at 5 uM by western blot analysis (reference value: 1); format: functional
MCF-10A [10] = test: Induction of apoptosis in human MCF10A cells assessed as ratio of cleaved caspase-3 to beta-actin level at 5 uM by western blot analysis (reference value: 1); format: cell-based
MCF7 [11] = test: Induction of apoptosis in human MCF7 cells assessed as ratio of cleaved caspase-3 to beta-actin level at 5 uM by western blot analysis (reference value: 1); format: functional
MDA-MB-231 [12] = test: Induction of apoptosis in human MDA-MB-231 cells assessed as ratio of cleaved caspase-8 to beta-actin level at 5 uM by western blot analysis (reference value: 1); format: functional
BT-549 [13] = test: Induction of apoptosis in human BT549 cells assessed as ratio of cleaved caspase-8 to beta-actin level at 5 uM by western blot analysis (reference value: 1); format: functional
MCF-10A [14] = test: Induction of apoptosis in human MCF10A cells assessed as ratio of cleaved caspase-8 to beta-actin level at 5 uM by western blot analysis (reference value: 1); format: cell-based
MCF7 [15] = test: Induction of apoptosis in human MCF7 cells assessed as ratio of cleaved caspase-8 to beta-actin level at 5 uM by western blot analysis (reference value: 1); format: functional
MDA-MB-231 [16] = test: Induction of apoptosis in human MDA-MB-231 cells assessed as ratio of cleaved caspase-9 to beta-actin level at 5 uM by western blot analysis (reference value: 1); format: functional
BT-549 [17] = test: Induction of apoptosis in human BT549 cells assessed as ratio of cleaved caspase-9 to beta-actin level at 5 uM by western blot analysis (reference value: 1); format: functional
MCF-10A [18] = test: Induction of apoptosis in human MCF10A cells assessed as ratio of cleaved caspase-9 to beta-actin level at 5 uM by western blot analysis (reference value: 1); format: cell-based
MCF7 [19] = test: Induction of apoptosis in human MCF7 cells assessed as ratio of cleaved caspase-9 to beta-actin level at 5 uM by western blot analysis (reference value: 1); format: functional
MCF7 [20] = test: Inhibition of colony formation in human MCF7 cells at 5 uM supplemented with fresh medium containing compound every 3 to 4 days for 7 days by crystal violet staining based adherent cell colony-forming assay; format: functional
In short: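 MCF-7 cells were plated for adherent colony formation and treated for 7 days. Colonies were counted at the end of treatment and normalized to untreated samples.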

MDA-MB-231 [21] = test: Inhibition of colony formation in human MDA-MB-231 cells at 2 uM supplemented with fresh medium containing compound every 3 days for 10 days by microscopic method based soft agar colony formation assay relative to control; format: functional
MDA-MB-231 [22] = test: Anti-migratory activity against human MDA-MB-231 cells assessed as reduction in wound closure at 2 uM up to 24 hrs by wound-healing assay; format: functional, cell-based
In short: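 MDA-MB-231 monolayer was scratched to make a wound gap. Cells were treated alongside a DMSO vehicle control, and migration into the gap was imaged at 24 h.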

MCF7 [23] = test: Inhibition of mammosphere formation in human MCF7 cells at 2 uM after 7 days by microscopic method; format: functional, cell-based
In short: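 MCF-7 cells were grown under mammosphere-forming conditions with compound. Spheres 60 μm or larger were counted for quantitation.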

MCF7 [24] = test: Down regulation of c-Myc expression in human MCF7 cells at 5 uM by Western blot analysis; format: functional
In short: (§2)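 MCF-7 cells were treated and lysates probed by Western blot for CSC-related markers, with β-actin as loading control. Band densitometry was normalized to DMSO-treated samples.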

MCF7 [25] = test: Down regulation of KLF4 expression in human MCF7 cells at 5 uM by Western blot analysis; format: functional; in short: as §2
MCF7 [26] = test: Down regulation of Nanog expression in human MCF7 cells at 5 uM by Western blot analysis; format: functional; in short: as §2
MCF7 [27] = test: Down regulation of Oct4A expression in human MCF7 cells at 5 uM by Western blot analysis; format: functional; in short: as §2
MDA-MB-231 [28] = test: Down regulation of KLF4 expression in human MDA-MB-231 cells at 5 uM by Western blot analysis; format: functional
MCF7 [29] = test: Inhibition of mammosphere formation in human MCF7 cells assessed as ratio of KLF4 to beta actin level at 5 uM by Western blot analysis (Rvb= 1); format: functional; in short: as §1
MCF7 [30] = test: Inhibition of mammosphere formation in human MCF7 cells assessed as ratio of Nanog to beta actin level at 5 uM by Western blot analysis (Rvb= 1); format: functional; in short: as §1
MCF7 [31] = test: Inhibition of mammosphere formation in human MCF7 cells assessed as ratio of Oct4A to beta actin level at 5 uM by Western blot analysis (Rvb= 1); format: functional; in short: as §1
MCF7 [32] = test: Inhibition of mammosphere formation in human MCF7 cells assessed as ratio of Sox2 to beta actin level at 5 uM by Western blot analysis (Rvb= 1); format: functional; in short: as §1
MDA-MB-231 [33] = test: Inhibition of mammosphere formation in human MDA-MB-231 cells assessed as ratio of C-Myc to beta actin level at 5 uM by Western blot analysis (Rvb= 1); format: functional; in short: as §1
MDA-MB-231 [34] = test: Inhibition of mammosphere formation in human MDA-MB-231 cells assessed as ratio of KLF4 to beta actin level at 5 uM by Western blot analysis (Rvb= 1); format: functional; in short: as §1
BT-549 [35] = test: Inhibition of mammosphere formation in human BT549 cells assessed as ratio of C-Myc to beta actin level at 5 uM by Western blot analysis (Rvb= 1); format: functional
BT-549 [36] = test: Inhibition of mammosphere formation in human BT549 cells assessed as ratio of KLF4 to beta actin level at 5 uM by Western blot analysis (Rvb= 1); format: functional
MDA-MB-231 [37] = test: Effect on epithelial-mesenchymal transition in human MDA-MB-231 cells assessed as ratio of E-cadherin to beta-actin level at 5 uM by Western blot analysis (reference value: 1); format: functional
MDA-MB-231 [38] = test: Effect on epithelial-mesenchymal transition in human MDA-MB-231 cells assessed as ratio of vimentin to beta-actin level at 5 uM by Western blot analysis (reference value: 1); format: functional
MDA-MB-231 [39] = test: Effect on epithelial-mesenchymal transition in human MDA-MB-231 cells assessed as ratio of slug to beta-actin level at 5 uM by Western blot analysis (reference value: 1); format: functional
BT-549 [40] = test: Effect on epithelial-mesenchymal transition in human BT549 cells assessed as ratio of E-cadherin to beta-actin level at 5 uM by Western blot analysis (reference value: 1); format: functional
BT-549 [41] = test: Effect on epithelial-mesenchymal transition in human BT549 cells assessed as ratio of vimentin to beta-actin level at 5 uM by Western blot analysis (reference value: 1); format: functional
BT-549 [42] = test: Effect on epithelial-mesenchymal transition in human BT549 cells assessed as ratio of slug to beta-actin level at 5 uM by Western blot analysis (reference value: 1); format: functional

## C=C(c1ccc(C(=O)NCCN(CC)CC)cc1)c1cc2c(cc1C)C(C)(C)CCC2(C)C
MCF7 [1]
  Ratio: 0.7
MCF7 [2]
  Activity: 40%
MDA-MB-231 [3]
  Activity: 60%
BT-549 [4]
  Activity: 60%
MDA-MB-231 [5]
  EC50: < 10 µM
BT-549 [6]
  EC50: < 10 µM
MCF-10A [7]
  Activity: Non-Toxic
MDA-MB-231 [8]
  Ratio: 1.3
BT-549 [9]
  Ratio: 2.6
MCF-10A [10]
  Ratio: 1.1
MCF7 [11]
  Ratio: 0.9
MDA-MB-231 [12]
  Ratio: 1.5
BT-549 [13]
  Ratio: 2.1
MCF-10A [14]
  Ratio: 1
MCF7 [15]
  Ratio: 1
MDA-MB-231 [16]
  Ratio: 2.5
BT-549 [17]
  Ratio: 2.3
MCF-10A [18]
  Ratio: 1
MCF7 [19]
  Ratio: 1
MCF7 [20]
  inhibition (INH): 80%
MDA-MB-231 [21]
  inhibition (INH): 90%
MDA-MB-231 [22]
  Activity: Active
MCF7 [23]
  inhibition: Active
MCF7 [24]
  Activity: 10 - 30%
MCF7 [25]
  Activity: 10 - 30%
MCF7 [26]
  Activity: 20%
MCF7 [27]
  Activity: 50%
MDA-MB-231 [28]
  Activity: 50%
MCF7 [29]
  Ratio: 0.9
MCF7 [30]
  Ratio: 0.8
MCF7 [31]
  Ratio: 0.5
MCF7 [32]
  Ratio: 0.9
MDA-MB-231 [33]
  Ratio: 0.9
MDA-MB-231 [34]
  Ratio: 0.5
BT-549 [35]
  Ratio: 0.9
BT-549 [36]
  Ratio: 0.5
MDA-MB-231 [37]
  Ratio: 1.9
MDA-MB-231 [38]
  Ratio: 0.4
MDA-MB-231 [39]
  Ratio: 0.9
BT-549 [40]
  Ratio: 2.4
BT-549 [41]
  Ratio: 0.4
BT-549 [42]
  Ratio: 0.4
